From PubChem
Rows were chosen to be rich in hits. Some 3% of all compounds tested hit in one or more screens of this group.
ABHD5 PLIN5 PPI: blocks binding of human ABHD5 to perilipin-5; Q00G26+Q8WTS1; inhibition, % at 4 µM; 360,000 tested, 0.78% active; Split G. princeps luciferase complementation, luminescence, 4 h;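 active = inhibition above the mean inhibition across every tested compound plus 3 SD, cut at about 22% in these data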
PfG6PD inh: PfG6PD (Plasmodium falciparum) enzyme inhibition; PfGluPho enzyme, NADPH resazurin-diaphorase fluorescence; inhibition, % at 20 µM; 350,000 tested, 0.78% active; AID 504690;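 active = inhibition reaching at least a set limit at 20 µM in the primary screen, cut at about 59% in these data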
MC4R antag cAMP: antagonists of human melanocortin 4 receptor (MC4R); inhibition, % at 6.5 µM; 360,000 tested, 0.48% active; P32245; MC4R-expressing cells, MTII-stimulated cAMP, LANCE TR-FRET;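 active = inhibition above its plate's cutoff, the mean of tested wells on that plate plus 3 SD, cut at about 29% in these data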
Target sequence (P32245 whole entry, looked up): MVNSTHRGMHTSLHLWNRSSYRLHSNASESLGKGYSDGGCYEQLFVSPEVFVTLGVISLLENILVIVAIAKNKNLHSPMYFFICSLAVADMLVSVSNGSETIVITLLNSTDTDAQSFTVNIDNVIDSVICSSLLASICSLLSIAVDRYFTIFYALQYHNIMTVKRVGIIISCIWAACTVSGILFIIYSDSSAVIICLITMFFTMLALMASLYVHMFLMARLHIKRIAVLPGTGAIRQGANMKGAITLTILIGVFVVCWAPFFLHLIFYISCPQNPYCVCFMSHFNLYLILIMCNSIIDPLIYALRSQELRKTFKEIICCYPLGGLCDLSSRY
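System: U2OS cells stably expressing human melanocortin 4 receptor (MC4R). Reagent: Melanotan II challenge after compound preincubation. Doses: 6.5 µM. Times: 30-min compound, 1-h challenge, 1-h detection, room temperature. Measured by: TR-FRET with Eu-cAMP and labeled anti-cAMP, 671 nm. Replicates: singlicate.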
B2AR ag: agonists of human beta-2 adrenergic receptor inducing internalization | P07550 | Am2.2-beta2AR cells, FAP receptor internalization, flow cytometry | response, % (no concentration beside the values) | 340,000 tested, 0.43% active | AID 504454;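 active = response above a set limit, near 3 SD of response in nonfluorescent compounds, cut at about 42% in these data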
MC4R barr agon: activates human MC4R beta-arrestin recruitment | activation, % at 8.9 µM | U2OS MC4R beta-arrestin complementation, luminescence; percent of melanotan II response, DMSO zero | AID 540308 | 360,000 tested, 0.98% active;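 active = activation above a per-plate cutoff, the mean activation of sample wells on that plate plus 3 SD, cut at about 8% in these data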
U2OS cAMP counter: U2OS forskolin cAMP inhibition counter-screen. shares compounds with MC4R antag cAMP. parental U2OS, LANCE TR-FRET. inhibition, % at 6.5 µM. 1,600 tested, 26% active. AID 602193;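 active = mean inhibition over triplicates above the low-control well mean plus 3 SD, set per campaign, cut at about 13% in these data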;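 note: signal is single emission at 671 nm which falls as cellular cAMP rises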
MC4R cAMP antag: human MC4R cAMP antagonism confirmation; shares compounds with MC4R antag cAMP; inhibition, % at 6.5 µM; 1,600 tested, 27% active; MC4R-expressing cells, MTII-stimulated cAMP, TR-FRET; in the data active = inhibition above about 29%
ABHD5-PLIN5 conf: ABHD5-PLIN5 interaction inhibition, confirmed; shares compounds with ABHD5 PLIN5 PPI; biochemical ABHD5-PLIN5 interaction, luminescence; inhibition, % at 4 µM; 2,200 tested, 67% active; AID 651612; in the data active = inhibition above about 23%
HNF4 counter: HNF4 split-luciferase signal hit, counter-screen; HNF4 dimerization, luminescence, biochemical; shares compounds with ABHD5 PLIN5 PPI; 2,200 tested, 77% active; inhibition, % at 4 µM;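 active = mean inhibition across replicate wells exceeding the computed hit threshold, cut at about 13% in these data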;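 note: light from luciferase halves that rejoin when HNF4 fusion proteins dimerize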
A number is an active result; – = inactive; · = not tested or not shown; + = active, no number; ! = repeats disagree.

SMILES	ABHD5 PLIN5 PPI	PfG6PD inh	MC4R antag cAMP	B2AR ag	MC4R barr agon	U2OS cAMP counter	MC4R cAMP antag	ABHD5-PLIN5 conf	HNF4 counter
CCCCn1nnnc1C(c1cc2ccccc2o1)N(C)Cc1ccc(Cl)cc1 (configuration not stated)	–	·	·	·	·	·	·	·	·
O=Cc1s/c(=N\S(=O)(=O)c2ccccc2)n(CCCCl)c1Cl	37	–	46	104	–	–	–	69	107
CSc1nnc(NC(=O)c2nc(S(=O)(=O)Cc3cccc(C)c3)ncc2Cl)s1	30	–	59	–	–	29	48	86	56
Cc1ccc(CS(=O)(=O)c2ncc(Cl)c(C(=O)Nc3ccc(OC(F)F)cc3)n2)cc1	57	–	40	–	–	23	–	90	89
Cc1cccc(CS(=O)(=O)c2ncc(Cl)c(C(=O)Nc3nnc(C(C)C)s3)n2)c1	52	–	58	–	–	27	54	90	59
NC(=NCCCCCCN=C(N)/N=C(\N)Nc1ccc(Cl)cc1)/N=C(\N)Nc1ccc(Cl)cc1	34!	–	80!	–	–	–	71	26	–
COC(=O)CSc1[nH]c2ccc(F)cc2c1[N+](=O)[O-]	25	–	34	–	–	–	–	44	83
CCSc1nnc(NC(=O)c2nc(S(=O)(=O)Cc3ccc(F)cc3)ncc2Cl)s1	24	–	49	–	–	14	–	80	49
O=C(O)c1ccccc1-c1c2cc(I)c(=O)c(I)c-2oc2c(I)c(O)c(I)cc12	30!	–	+	–	–	105	164	–	–
COC1Cc2ccccc2N(C(N)=O)c2ccccc21 (configuration not stated)	–	–	–	–	–	·	·	·	·
C/C(=N\NC(=O)c1ccc(Cl)cc1)c1cccs1	–	–	–	–	–	·	·	·	·
CC(=O)Nc1ccc(NC(=O)CSc2ncc(C(=O)Nc3ccccc3)c(=O)n2C)cc1	–	–	–	–	–	·	·	·	·
NC(c1ccccc1)c1csc(Nc2cc(Oc3ccccc3)ncn2)n1 (configuration not stated)	–	·	–	·	–	·	·	·	·
COc1ccc(CN2CCC(C(=O)Nc3ccc(Oc4cccnc4)cc3)CC2)c(C)c1C	–	–	–	–	–	·	·	·	·
N#CC(C#N)=C1C=CC=CN1/C(=C\c1ccco1)C(=O)c1ccc(-c2ccccc2)cc1	66	–	31	–	–	–	–	104	111
Cc1c(Cl)sn(-c2ccc(Cl)cc2)c1=O	26	106	73	49	–	–	70	78	107
CS(=O)(=O)c1ccc(C(=O)NCCN2C(=O)S/C(=C\c3cccnc3)C2=O)cc1[N+](=O)[O-]	56	–	32	–	–	18	33	67	44
CCC1CCCCN1S(=O)(=O)c1ccc(NC(=O)c2nc(S(C)(=O)=O)ncc2Cl)cc1 (configuration not stated)	91	–	83	–	–	–	66	100	107
O=C(Nc1cc(Cl)ccc1-n1cncn1)c1cc(S(=O)(=O)N2CCOCC2)ccc1F	–	–	–	–	–	·	·	·	·
O=C(CCN1CCCC1Cc1ccccc1)c1ccc2c(c1)OCCO2 (configuration not stated)	28	–	36	–	–	16	35	25	87
Cc1ccc(CS(=O)(=O)c2ncc(Cl)c(C(=O)Nc3nnc(C(C)C)s3)n2)cc1	57	–	51	–	–	24	41	87	55
Cc1ccc(N2CC(C(=O)OCc3nnc(-c4ccccc4)o3)CC2=O)cc1 (configuration not stated)	–	–	–	–	–	·	·	·	·
COc1ccccc1-c1ccccc1C1=CC(=O)CC(C)(C)C1=O	–	–	–	·	–	·	·	·	·
O=C(C#Cc1ccccc1)c1ccccc1	25	–	51	·	–	29	36	78	107
Cc1nc2ccccc2c(=O)n1-c1cccc(NC(=O)c2cccs2)c1	–	–	–	–	–	·	·	·	·
SMILES	ABHD5 PLIN5 PPI	PfG6PD inh	MC4R antag cAMP	B2AR ag	MC4R barr agon	U2OS cAMP counter	MC4R cAMP antag	ABHD5-PLIN5 conf	HNF4 counter
O=C(c1ccc(Cl)cc1)C(CN1CCCC1)c1ccccc1 (configuration not stated)	48	–	31	–	–	–	–	53	103
CC1CCCCC1NC(=O)/C(C#N)=C/c1ccccc1F (configuration not stated)	34	–	35	–	–	–	–	82	78
O=C(/C=C/c1ccc(O)c(O)c1)c1ccccc1O	–	–	–	–	–	·	·	·	·
C[N+](C)(C)CCNC(=O)c1ccccc1	–	·	·	·	·	·	·	·	·
CCOC(=O)c1c(NC(=S)NC)sc2c1CC(C)(C)SC2	–	–	–	–	–	·	·	·	·
CC(C)(C)NC(=O)C1c2ccccc2OCC(=O)N1Cc1ccccn1 (configuration not stated)	–	·	·	·	·	·	·	·	·
Cc1cccc(C(=O)Nc2ccc(C(=O)/C=C/c3cccnc3)cc2)c1	68	–	30	80	–	–	–	102	102
OCCN1CCN(CC(O)COc2ccc(Cl)cc2)CC1 (configuration not stated)	–	–	–	–	–	·	·	·	·
CC1=NNC(=O)/C1=C\c1cn(-c2ccccc2)nc1-c1cccs1	37	–	47	106	–	22	44	100	102
CC(C)c1nnc(NC(=O)c2nc(S(=O)(=O)Cc3ccc(F)cc3)ncc2Cl)s1	44	–	56	–	–	16	39	92	57
Cc1ccc2nc(-c3ccc(NC(=O)COC(=O)c4ccco4)cc3)sc2c1	–	–	–	–	–	·	·	·	·
COc1ccc(NC2=Nc3cccc4cccc2c34)cc1OC	–	–	–	–	–	·	·	·	·
CSc1nnc(NC(=O)c2nc(S(=O)(=O)Cc3ccccc3F)ncc2Cl)s1	25	–	41	–	–	18	38	86	55
CCS(=O)(=O)c1c([N+](=O)[O-])ncn1C	–	–	–	–	–	·	·	·	·
CCSc1nnc([C@H](Cc2ccccc2)NC(=O)OC(C)(C)C)o1	–	–	–	–	–	·	·	·	·
COC(=O)c1cc(S(=O)(=O)NC2CCC(C)CC2)cn1C (configuration not stated)	–	–	–	–	–	·	·	·	·
